Reference: ChEMBL document CHEMBL5705885, “CYT387, a selective JAK1/JAK2 inhibitor: in vitro assessment of kinase selectivity and preclinical studies using cell lines and primary cells from polycythemia vera patients” (Leukemia, 2009)

Legend:
[1] = biological target: AMP-activated protein kinase (AMPK) alpha-1/beta-1/gamma-1 (Homo sapiens, UniProt P54619+Q13131+Q9Y478); test: Inhibition of AMPK alpha1/beta1/gamma1 (unknown origin); assay type: protein-complex assay
[2] = biological target: Inhibitor of nuclear factor kappa-B kinase subunit beta (Homo sapiens, UniProt O14920); test: Inhibition of IKBKB (unknown origin)
[3] = biological target: T1, Vascular endothelial growth factor receptor 2 (Homo sapiens, UniProt P35968); test: Inhibition of KDR (unknown origin)
[4] = biological target: T2, Mitogen-activated protein kinase kinase kinase 9 (Homo sapiens, UniProt P80192); test: Inhibition of MAP3K9 (unknown origin)
[5] = biological target: Mitogen-activated protein kinase kinase kinase kinase 2 (Homo sapiens, UniProt Q12851); test: Inhibition of MAP4K2 (unknown origin)
[6] = biological target: Mitogen-activated protein kinase 1 (Homo sapiens, UniProt P28482); test: Inhibition of MAPK1 (unknown origin)
[7] = biological target: Myosin light chain kinase 2, skeletal/cardiac muscle (Homo sapiens, UniProt Q9H1R3); test: Inhibition of MYLK2 (unknown origin)
[8] = biological target: High affinity nerve growth factor receptor (Homo sapiens, UniProt P04629); test: Inhibition of NTRK1 (unknown origin)
[9] = biological target: Serine/threonine-protein kinase PLK3 (Homo sapiens, UniProt Q9H4B4); test: Inhibition of PLK3 (unknown origin)
[10] = biological target: Serine/threonine-protein kinase Sgk1 (Homo sapiens, UniProt O00141); test: Inhibition of SGK (unknown origin)
[11] = biological target: Tyrosine-protein kinase SYK (Homo sapiens, UniProt P43405); test: Inhibition of SYK (unknown origin)
[12] = biological target: Tyrosine-protein kinase receptor TYRO3 (Homo sapiens, UniProt Q06418); test: Inhibition of TYRO3 (unknown origin)
[13] = biological target: RAC-alpha serine/threonine-protein kinase (Homo sapiens, UniProt P31749); test: Inhibition of AKT1 (unknown origin)
[14] = biological target: ALK tyrosine kinase receptor (Homo sapiens, UniProt Q9UM73); test: Inhibition of ALK (unknown origin)
[15] = biological target: Death-associated protein kinase 3 (Homo sapiens, UniProt O43293); test: Inhibition of DAPK3 (unknown origin)
[16] = biological target: Ephrin type-A receptor 3 (Homo sapiens, UniProt P29320); test: Inhibition of EPHA3 (unknown origin)
[17] = biological target: Ephrin type-A receptor 8 (Homo sapiens, UniProt P29322); test: Inhibition of EPHA8 (unknown origin)
[18] = biological target: Ephrin type-B receptor 3 (Homo sapiens, UniProt P54753); test: Inhibition of EPHB3 (unknown origin)
[19] = biological target: Tyrosine-protein kinase Fer (Homo sapiens, UniProt P16591); test: Inhibition of FER (unknown origin)
[20] = biological target: Insulin-like growth factor 1 receptor (Homo sapiens, UniProt P08069); test: Inhibition of IGF1R (unknown origin)
[21] = biological target: Mitogen-activated protein kinase 14 (Homo sapiens, UniProt Q16539); test: Inhibition of MAPK14 (unknown origin)
[22] = biological target: Mitogen-activated protein kinase 3 (Homo sapiens, UniProt P27361); test: Inhibition of MAPK3 (unknown origin)
[23] = biological target: Serine/threonine-protein kinase PAK 2 (Homo sapiens, UniProt Q13177); test: Inhibition of PAK2 (unknown origin)
[24] = biological target: Serine/threonine-protein kinase PAK 6 (Homo sapiens, UniProt Q9NQU5); test: Inhibition of PAK6 (unknown origin)
[25] = biological target: PAS domain-containing serine/threonine-protein kinase (Homo sapiens, UniProt Q96RG2); test: Inhibition of PASK (unknown origin)
[26] = biological target: cAMP-dependent protein kinase catalytic subunit alpha (Homo sapiens, UniProt P17612); test: Inhibition of PRKACA (unknown origin)
[27] = biological target: Proto-oncogene tyrosine-protein kinase Src (Homo sapiens, UniProt P12931); test: Inhibition of SRC (unknown origin)
[28] = system: K562; test: Antiproliferative activity against human K562 cells measured after 72 hrs by Alamar blue staining based analysis; assay type: functional, cell-based; settings: K562, 72 h
How it was run: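 Cells were exposed for 72 h at 37 °C under 5% CO2 to compound made up as DMSO stock and diluted in culture medium. Proliferation was then read by Alamar Blue.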

[29] = biological target: Tyrosine-protein kinase JAK1 (Homo sapiens) (UniProt P23458); settings: dose 100.0 nM
[30] = biological target: Serine/threonine-protein kinase D1 (Homo sapiens) (UniProt Q15139); settings: dose 100.0 nM
[31] = biological target: AMP-activated protein kinase (AMPK) alpha-1/beta-1/gamma-1 (Homo sapiens) (UniProt P54619+Q9Y478+Q13131); settings: dose 100.0 nM
[32] = biological target: Serine/threonine-protein kinase B-raf (Homo sapiens, UniProt P15056); settings: dose 100.0 nM
[33] = biological target: Cyclin-dependent kinase 1/cyclin B1 (Homo sapiens) (UniProt P06493+P14635); settings: dose 100.0 nM
[34] = biological target: Dual specificity protein kinase CLK1 (Homo sapiens, UniProt P49759); settings: dose 100.0 nM
[35] = biological target: G protein-coupled receptor kinase 4 (Homo sapiens, UniProt P32298); settings: dose 100.0 nM
[36] = biological target: Homeodomain-interacting protein kinase 1 (Homo sapiens, UniProt Q86Z02); settings: dose 100.0 nM
[37] = biological target: T1, Vascular endothelial growth factor receptor 2; settings: dose 100.0 nM
[38] = biological target: T2, Mitogen-activated protein kinase kinase kinase 9; settings: dose 100.0 nM
[39] = biological target: Serine/threonine-protein kinase MARK1 (Homo sapiens, UniProt Q9P0L2); settings: dose 100.0 nM
[40] = biological target: Tyrosine-protein kinase Mer (Homo sapiens) (UniProt Q12866); settings: dose 100.0 nM
[41] = biological target: Serine/threonine-protein kinase 26 (Homo sapiens, UniProt Q9P289); settings: dose 100.0 nM
[42] = biological target: BDNF/NT-3 growth factors receptor (Homo sapiens, UniProt Q16620); settings: dose 100.0 nM
[43] = biological target: Serine/threonine-protein kinase N1 (Homo sapiens, UniProt Q16512); settings: dose 100.0 nM
[44] = biological target: Serine/threonine-protein kinase D2 (Homo sapiens) (UniProt Q9BZL6); settings: dose 100.0 nM
[45] = system: RAF proto-oncogene serine/threonine-protein kinase (Homo sapiens), P04049 [Y340D]; settings: dose 100.0 nM
[46] = biological target: Ribosomal protein S6 kinase alpha-1 (Homo sapiens) (UniProt Q15418); settings: dose 100.0 nM

T1 sequence (P35968 whole entry): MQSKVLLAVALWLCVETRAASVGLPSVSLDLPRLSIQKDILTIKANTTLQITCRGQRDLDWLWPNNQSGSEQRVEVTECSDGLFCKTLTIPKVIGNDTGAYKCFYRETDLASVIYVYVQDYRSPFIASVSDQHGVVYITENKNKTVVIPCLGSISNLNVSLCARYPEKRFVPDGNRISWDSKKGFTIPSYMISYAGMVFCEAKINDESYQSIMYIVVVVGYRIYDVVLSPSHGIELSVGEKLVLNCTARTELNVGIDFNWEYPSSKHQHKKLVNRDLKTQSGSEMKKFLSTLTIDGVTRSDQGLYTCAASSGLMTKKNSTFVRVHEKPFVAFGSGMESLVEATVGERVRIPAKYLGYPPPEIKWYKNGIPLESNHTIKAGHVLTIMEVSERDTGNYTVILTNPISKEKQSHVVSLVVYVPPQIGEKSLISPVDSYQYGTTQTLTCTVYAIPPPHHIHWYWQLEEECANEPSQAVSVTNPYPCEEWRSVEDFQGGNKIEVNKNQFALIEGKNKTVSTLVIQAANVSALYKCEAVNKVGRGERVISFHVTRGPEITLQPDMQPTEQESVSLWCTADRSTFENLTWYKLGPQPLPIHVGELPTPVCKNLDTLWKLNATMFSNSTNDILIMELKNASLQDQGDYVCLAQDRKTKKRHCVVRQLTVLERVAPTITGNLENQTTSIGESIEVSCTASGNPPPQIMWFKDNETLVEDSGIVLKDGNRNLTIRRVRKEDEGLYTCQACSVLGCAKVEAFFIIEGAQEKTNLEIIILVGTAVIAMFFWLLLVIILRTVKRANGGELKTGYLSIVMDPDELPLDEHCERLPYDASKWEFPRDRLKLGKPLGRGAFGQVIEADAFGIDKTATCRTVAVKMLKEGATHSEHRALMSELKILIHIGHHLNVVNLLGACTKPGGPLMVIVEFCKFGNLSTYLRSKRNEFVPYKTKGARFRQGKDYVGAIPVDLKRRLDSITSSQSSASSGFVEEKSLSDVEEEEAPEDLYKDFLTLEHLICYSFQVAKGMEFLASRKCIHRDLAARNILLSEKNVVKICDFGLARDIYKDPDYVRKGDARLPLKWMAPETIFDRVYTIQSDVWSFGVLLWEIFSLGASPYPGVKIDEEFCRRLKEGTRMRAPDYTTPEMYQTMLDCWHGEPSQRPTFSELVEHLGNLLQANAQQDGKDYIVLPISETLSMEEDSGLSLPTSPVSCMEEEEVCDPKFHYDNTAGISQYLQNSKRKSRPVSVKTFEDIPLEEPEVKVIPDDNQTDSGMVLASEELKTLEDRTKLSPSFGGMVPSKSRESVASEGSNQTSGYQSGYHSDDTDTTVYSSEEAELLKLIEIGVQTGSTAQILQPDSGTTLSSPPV
Chain of Myosin light chain kinase 2, skeletal/cardiac muscle (Q9H1R3 whole entry): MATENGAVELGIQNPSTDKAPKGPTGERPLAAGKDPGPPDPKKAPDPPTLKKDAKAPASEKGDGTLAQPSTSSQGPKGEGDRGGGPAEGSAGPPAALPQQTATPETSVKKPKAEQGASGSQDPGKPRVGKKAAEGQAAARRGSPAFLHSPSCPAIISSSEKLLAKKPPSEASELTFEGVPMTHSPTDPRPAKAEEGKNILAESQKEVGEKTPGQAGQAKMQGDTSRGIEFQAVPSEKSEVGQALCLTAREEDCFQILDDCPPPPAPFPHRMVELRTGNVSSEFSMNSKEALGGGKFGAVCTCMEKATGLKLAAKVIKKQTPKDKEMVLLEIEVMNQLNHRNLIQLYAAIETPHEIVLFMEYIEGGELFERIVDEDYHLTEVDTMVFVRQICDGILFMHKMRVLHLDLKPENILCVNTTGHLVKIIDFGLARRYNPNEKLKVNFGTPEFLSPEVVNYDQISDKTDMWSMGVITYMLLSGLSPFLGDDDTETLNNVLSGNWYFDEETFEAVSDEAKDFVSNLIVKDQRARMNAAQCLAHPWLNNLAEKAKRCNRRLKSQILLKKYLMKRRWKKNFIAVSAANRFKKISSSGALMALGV
Chain of Serine/threonine-protein kinase PAK 2 (Q13177 whole entry): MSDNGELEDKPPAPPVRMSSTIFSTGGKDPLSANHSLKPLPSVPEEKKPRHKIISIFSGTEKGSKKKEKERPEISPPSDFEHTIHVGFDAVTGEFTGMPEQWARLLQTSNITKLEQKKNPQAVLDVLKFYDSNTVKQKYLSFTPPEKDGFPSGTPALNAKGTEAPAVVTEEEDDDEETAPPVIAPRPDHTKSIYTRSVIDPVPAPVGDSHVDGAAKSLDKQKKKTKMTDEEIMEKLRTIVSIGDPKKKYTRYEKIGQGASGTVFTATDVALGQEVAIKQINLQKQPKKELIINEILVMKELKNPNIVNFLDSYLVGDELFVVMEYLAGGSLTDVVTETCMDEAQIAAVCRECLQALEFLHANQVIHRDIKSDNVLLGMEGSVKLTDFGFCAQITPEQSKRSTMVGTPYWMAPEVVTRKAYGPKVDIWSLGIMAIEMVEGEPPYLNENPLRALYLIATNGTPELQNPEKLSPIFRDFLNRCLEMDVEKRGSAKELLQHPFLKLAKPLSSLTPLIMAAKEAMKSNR
Chain of G protein-coupled receptor kinase 4 (P32298 whole entry, looked up): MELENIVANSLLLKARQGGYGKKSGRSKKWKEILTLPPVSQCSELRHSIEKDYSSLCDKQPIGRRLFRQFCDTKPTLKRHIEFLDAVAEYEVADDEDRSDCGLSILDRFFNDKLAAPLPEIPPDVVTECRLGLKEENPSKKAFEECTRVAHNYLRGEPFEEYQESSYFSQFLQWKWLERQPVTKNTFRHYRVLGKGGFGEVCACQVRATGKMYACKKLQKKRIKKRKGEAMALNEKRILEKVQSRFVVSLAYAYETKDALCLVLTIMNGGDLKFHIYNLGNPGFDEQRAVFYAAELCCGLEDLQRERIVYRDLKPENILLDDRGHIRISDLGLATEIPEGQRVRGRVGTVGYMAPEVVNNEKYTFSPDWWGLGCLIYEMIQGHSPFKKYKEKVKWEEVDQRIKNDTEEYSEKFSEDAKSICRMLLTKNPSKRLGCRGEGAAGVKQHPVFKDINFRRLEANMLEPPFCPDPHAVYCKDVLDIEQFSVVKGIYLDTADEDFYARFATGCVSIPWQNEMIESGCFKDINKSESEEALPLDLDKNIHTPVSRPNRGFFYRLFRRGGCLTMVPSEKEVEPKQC
Chain of Mitogen-activated protein kinase 14 (Q16539 whole entry): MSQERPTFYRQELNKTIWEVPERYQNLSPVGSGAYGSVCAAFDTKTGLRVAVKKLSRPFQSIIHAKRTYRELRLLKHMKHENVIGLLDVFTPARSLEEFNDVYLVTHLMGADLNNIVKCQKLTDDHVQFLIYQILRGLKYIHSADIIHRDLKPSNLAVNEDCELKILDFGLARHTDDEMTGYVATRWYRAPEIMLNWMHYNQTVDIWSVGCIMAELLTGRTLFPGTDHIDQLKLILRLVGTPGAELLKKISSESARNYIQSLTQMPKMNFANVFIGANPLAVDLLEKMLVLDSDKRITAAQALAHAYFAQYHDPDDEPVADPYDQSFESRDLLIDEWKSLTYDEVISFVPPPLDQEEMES
Chain of Ephrin type-A receptor 8 (P29322 whole entry): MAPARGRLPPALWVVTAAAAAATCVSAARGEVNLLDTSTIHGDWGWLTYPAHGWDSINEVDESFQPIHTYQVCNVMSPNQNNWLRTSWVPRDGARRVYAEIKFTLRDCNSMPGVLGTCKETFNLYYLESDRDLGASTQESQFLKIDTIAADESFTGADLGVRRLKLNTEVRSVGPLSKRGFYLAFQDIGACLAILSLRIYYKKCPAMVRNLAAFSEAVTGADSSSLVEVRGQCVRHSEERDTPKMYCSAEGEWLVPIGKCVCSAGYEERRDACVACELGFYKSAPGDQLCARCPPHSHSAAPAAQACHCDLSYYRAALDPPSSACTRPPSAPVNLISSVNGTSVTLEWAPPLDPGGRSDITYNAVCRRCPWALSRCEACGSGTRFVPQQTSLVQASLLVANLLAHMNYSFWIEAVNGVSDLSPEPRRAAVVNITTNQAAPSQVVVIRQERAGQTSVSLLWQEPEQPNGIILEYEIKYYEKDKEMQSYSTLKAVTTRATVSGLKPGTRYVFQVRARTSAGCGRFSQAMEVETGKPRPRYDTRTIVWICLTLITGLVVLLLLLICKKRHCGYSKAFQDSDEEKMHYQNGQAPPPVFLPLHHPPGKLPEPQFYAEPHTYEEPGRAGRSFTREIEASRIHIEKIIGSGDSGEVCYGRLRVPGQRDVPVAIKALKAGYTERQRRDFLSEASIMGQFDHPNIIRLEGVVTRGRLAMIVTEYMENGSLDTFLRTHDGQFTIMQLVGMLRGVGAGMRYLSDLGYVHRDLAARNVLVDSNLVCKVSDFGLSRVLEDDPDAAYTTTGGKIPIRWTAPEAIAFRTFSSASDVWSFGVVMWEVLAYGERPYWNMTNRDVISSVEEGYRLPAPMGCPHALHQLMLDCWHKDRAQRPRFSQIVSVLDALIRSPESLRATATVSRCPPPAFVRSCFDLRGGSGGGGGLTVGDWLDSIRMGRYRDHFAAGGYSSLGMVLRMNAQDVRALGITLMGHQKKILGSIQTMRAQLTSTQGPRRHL
Chain of Serine/threonine-protein kinase PLK3 (Q9H4B4 whole entry): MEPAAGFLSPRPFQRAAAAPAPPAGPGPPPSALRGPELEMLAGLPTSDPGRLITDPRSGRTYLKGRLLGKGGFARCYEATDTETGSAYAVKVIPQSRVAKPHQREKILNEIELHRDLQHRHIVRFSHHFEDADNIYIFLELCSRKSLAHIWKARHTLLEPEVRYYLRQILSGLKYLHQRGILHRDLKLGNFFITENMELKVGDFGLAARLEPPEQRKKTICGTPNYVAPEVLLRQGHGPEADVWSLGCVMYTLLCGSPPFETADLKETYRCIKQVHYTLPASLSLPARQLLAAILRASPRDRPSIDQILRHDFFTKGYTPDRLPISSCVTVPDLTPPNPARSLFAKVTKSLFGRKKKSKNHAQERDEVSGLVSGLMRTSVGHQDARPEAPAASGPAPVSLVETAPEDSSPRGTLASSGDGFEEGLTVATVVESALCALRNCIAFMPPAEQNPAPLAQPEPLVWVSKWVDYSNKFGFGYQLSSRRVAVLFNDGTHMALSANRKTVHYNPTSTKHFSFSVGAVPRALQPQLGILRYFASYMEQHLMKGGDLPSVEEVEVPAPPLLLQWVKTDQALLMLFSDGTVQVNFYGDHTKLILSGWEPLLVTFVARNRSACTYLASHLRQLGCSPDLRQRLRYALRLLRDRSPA

IC50 [1]: < 1000 nM
IC50 [2]: < 1000 nM
IC50 [3]: < 1000 nM
IC50 [4]: < 1000 nM
IC50 [5]: < 1000 nM
IC50 [6]: < 1000 nM
IC50 [7]: < 1000 nM
IC50 [8]: < 1000 nM
IC50 [9]: < 1000 nM
IC50 [10]: < 1000 nM
IC50 [11]: < 1000 nM
IC50 [12]: < 1000 nM
IC50 [13]: > 1000 nM
IC50 [14]: > 1000 nM
IC50 [16]: > 1000 nM
IC50 [17]: > 1000 nM
IC50 [18]: > 1000 nM
IC50 [19]: > 1000 nM
IC50 [20]: > 1000 nM
IC50 [21]: > 1000 nM
IC50 [22]: > 1000 nM
IC50 [23]: > 1000 nM
IC50 [24]: > 1000 nM
IC50 [25]: > 1000 nM
IC50 [26]: > 1000 nM
IC50 [27]: > 1000 nM
IC50 [28]: 58000 nM
inhibition [29]: > 50%
inhibition [30]: > 50%
inhibition [31]: < 50%
inhibition [32]: < 50%
inhibition [33]: < 50%
inhibition [34]: < 50%
inhibition [35]: < 50%
inhibition [36]: < 50%
inhibition [37]: < 50%
inhibition [38]: < 50%
inhibition [39]: < 50%
inhibition [40]: < 50%
inhibition [41]: < 50%
inhibition [42]: < 50%
inhibition [43]: < 50%
inhibition [44]: < 50%
inhibition [45]: < 50%
inhibition [46]: < 50%
Compound: N#CCNC(=O)c1ccc(-c2ccnc(Nc3ccc(N4CCOCC4)cc3)n2)cc1 [MOMELOTINIB]
IC50 [15]: > 1000 nM
